Laboratory results from ChEMBL document CHEMBL2163200, “Synthesis, biological evaluation, and structure-activity relationships of novel substituted N-phenyl ureidobenzenesulfonate derivatives blocking cell cycle progression in S-phase and inducing DNA double-strand breaks” (J Med Chem, 2012).
The source made the active and inactive calls. No cut-off for these calls is given here.

What was measured:
MCF7 = assay: Cytotoxicity against human MCF7 cells after 48 hrs by SRB assay; type: functional, cell-based; details: MCF7, 48 h
How it was run: (§1)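 NCI sulforhodamine B protocol. Cells were grown in high-glucose DMEM with 5% FBS and seeded per well at 4 × 10^3 (HT-29), 3.5 × 10^3 (M21) or 3 × 10^3 (MCF-7), then allowed 24 h to attach. Serial dilutions from 200 μM to 780 nM final were applied in DMSO <0.5% for 48 h. Cells were fixed with cold TCA (10% final) and stained with SRB, with absorbance read at 530–568 nm. Growth inhibition was computed against day-0 plates, giving the 50% inhibitory concentration. At least two experiments in triplicate, CV <10%.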

Jurkat [1] = assay: Cell cycle arrest in human Jurkat E6-1 cells assessed as accumulation at S phase at 0.60 uM after 24 hrs by FACS flow cytometry; type: functional
How it was run: (§2)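 Jurkat E6 cells grown in RPMI 1640 with 10% FBS at 37 °C, 5% CO2. Compounds were serially diluted in medium starting 50% above the M21 IC50. 4.0 × 10^5 cells were exposed for 24 h, then washed and spiked with chicken red blood cells as internal standard. Cells were fixed in ice-cold ethanol, stained with 1 μg/mL DAPI on ice for 1 h, and phase distribution was read by flow cytometry. The control was 0.5% DMSO.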

Jurkat [2] = assay: Cell cycle arrest in human Jurkat E6-1 cells assessed as accumulation at G2/M phase at 0.60 uM after 24 hrs by FACS flow cytometry; type: functional
How it was run: (§3)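 Jurkat E6 cells cultured in RPMI 1640 with 10% FBS at 37 °C, 5% CO2. Compounds serially diluted in medium, starting 50% above the M21 IC50. 4.0 × 10^5 cells were exposed for 24 h. Cells were washed with PBS, chicken red blood cells added as internal standard, and fixed in ice-cold EtOH. After 1 h on ice in PBS with 1 μg/mL DAPI, phase distribution was read by flow cytometry. DMSO-treated cells served as control.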

[3] = Toxicity in fertilized chicken embryo assessed as mortality rate at 30 ug per egg, iv administered on day 11 measured on day 17 by CAM assay; type: organism-based, Gallus gallus; details: in vivo, read-out: Activity
How it was run: (§4)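 Fertilized chicken eggs grafted on the CAM with HT-1080 cells (3.5 × 105/egg) received a 100 μL intravenous injection under the CAM on day 11. The drug was diluted in Cremophor EL/99% ethanol/PBS (1/1/14 v/v). Groups held 10–12 eggs and were incubated until day 17, when dead embryos and signs of toxicity were counted per group.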

HT-29 = assay: Cytotoxicity against human HT-29 cells after 48 hrs by SRB assay; type: functional, cell-based; details: HT-29, 48 h; how it was run: as §1
M21 [4] = assay: Cytotoxicity against human M21 cells after 48 hrs by SRB assay; type: functional, cell-based; details: M21, 48 h; how it was run: as §1
M21 [5] = assay: Induction of DNA damage response in human M21 cells assessed as phosphorylation of H2AX into gammaH2AX at IC50 after 24 hrs by DAPI staining-based immunofluorescence assay; type: functional, cell-based
How it was run: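 M21 cells (1 × 10^5) on fibronectin-coated coverslips, grown 24 h, then exposed to agent for 24 h at 37 °C; 0.5% DMSO control. Fixed with 3.7% formaldehyde and permeabilized with 0.1% saponin/3% BSA. Probed with mouse anti-H2AX pS139 antibody for 2 h at room temperature. Nuclei counterstained with DAPI; nuclear γH2AX foci viewed by epifluorescence microscopy.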

Jurkat [6] = assay: Cell cycle arrest in human Jurkat E6-1 cells assessed as accumulation at G0/G1 phase at 0.60 uM after 24 hrs by FACS flow cytometry; type: functional; how it was run: as §3
HT-1080 [7] = assay: Antitumor activity against human HT1080 cells xenografted in chicken chorioallantoic membrane assessed as inhibition of tumor growth at 30 ug per egg, iv administered on day 11 measured on day 17 by CAM assay; type: functional
How it was run: (§5)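 HT-1080 fibrosarcoma cells (3.5 × 105/egg) were applied onto freshly exposed CAM of fertilized chicken eggs. On day 11, drug from a DMSO stock was diluted in Cremophor EL/99% ethanol/PBS (1/1/14 v/v) and 100 μL was injected into a vein under the CAM. Groups of 10–12 eggs were kept to day 17, embryos were euthanized at 4 °C for ≥4 h, and tumor wet weight was recorded.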

Jurkat [8] = assay: Cell cycle arrest in human Jurkat E6-1 cells assessed as accumulation at G2/M phase at 43 uM after 24 hrs by FACS flow cytometry; type: functional; how it was run: as §2
Jurkat [9] = assay: Cell cycle arrest in human Jurkat E6-1 cells assessed as accumulation at S phase at 43 uM after 24 hrs by FACS flow cytometry; type: functional
How it was run: (§6)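 Jurkat E6 T-lymphoblasts in RPMI 1640 with 10% FBS, 37 °C, 5% CO2. […] Chicken red blood cells were added as internal standard. Cells were fixed in ice-cold EtOH and stained with 1 μg/mL DAPI on ice for 1 h before flow cytometry of phase distribution. Vehicle control was 0.5% DMSO.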

Jurkat [10] = assay: Cell cycle arrest in human Jurkat E6-1 cells assessed as accumulation at G0/G1 phase at 43 uM after 24 hrs by FACS flow cytometry; type: functional; how it was run: as §3
Jurkat [11] = assay: Cell cycle arrest in human Jurkat E6-1 cells assessed as accumulation at S phase at 19 uM after 24 hrs by FACS flow cytometry; type: functional; how it was run: as §2
Jurkat [12] = assay: Cell cycle arrest in human Jurkat E6-1 cells assessed as accumulation at G0/G1 phase at 19 uM after 24 hrs by FACS flow cytometry; type: functional; how it was run: as §3
Jurkat [13] = assay: Cell cycle arrest in human Jurkat E6-1 cells assessed as accumulation at G2/M phase at 19 uM after 24 hrs by FACS flow cytometry; type: functional; how it was run: as §2
Jurkat [14] = assay: Cell cycle arrest in human Jurkat E6-1 cells assessed as accumulation at S phase at 3.5 uM after 24 hrs by FACS flow cytometry; type: functional; how it was run: as §6
Jurkat [15] = assay: Cell cycle arrest in human Jurkat E6-1 cells assessed as accumulation at G2/M phase at 3.5 uM after 24 hrs by FACS flow cytometry; type: functional; how it was run: as §2
Jurkat [16] = assay: Cell cycle arrest in human Jurkat E6-1 cells assessed as accumulation at G0/G1 phase at 3.5 uM after 24 hrs by FACS flow cytometry; type: functional; how it was run: as §3
Jurkat [17] = assay: Cell cycle arrest in human Jurkat E6-1 cells assessed as accumulation at S phase at 74 uM after 24 hrs by FACS flow cytometry; type: functional; how it was run: as §6
Jurkat [18] = assay: Cell cycle arrest in human Jurkat E6-1 cells assessed as accumulation at G0/G1 phase at 74 uM after 24 hrs by FACS flow cytometry; type: functional; how it was run: as §3
Jurkat [19] = assay: Cell cycle arrest in human Jurkat E6-1 cells assessed as accumulation at G2/M phase at 74 uM after 24 hrs by FACS flow cytometry; type: functional; how it was run: as §2
[20] = Toxicity in fertilized chicken embryo assessed as mortality rate at 1 ug per egg, iv administered on day 11 measured on day 17 by CAM assay; type: organism-based, Gallus gallus; details: in vivo, read-out: Activity; how it was run: as §4
HT-1080 [21] = assay: Antitumor activity against human HT1080 cells xenografted in chicken chorioallantoic membrane assessed as inhibition of tumor growth at 1 ug per egg, iv administered on day 11 measured on day 17 by CAM assay; type: functional; how it was run: as §5
Jurkat [22] = assay: Cell cycle arrest in human Jurkat E6-1 cells assessed as accumulation at G0/G1 phase at 200 uM after 24 hrs by FACS flow cytometry; type: functional; how it was run: as §3
Jurkat [23] = assay: Cell cycle arrest in human Jurkat E6-1 cells assessed as accumulation at G2/M phase at 200 uM after 24 hrs by FACS flow cytometry; type: functional; how it was run: as §2
Jurkat [24] = assay: Cell cycle arrest in human Jurkat E6-1 cells assessed as accumulation at S phase at 200 uM after 24 hrs by FACS flow cytometry; type: functional; how it was run: as §2
Jurkat [25] = assay: Cell cycle arrest in human Jurkat E6-1 cells assessed as accumulation at G0/G1 phase at 23 uM after 24 hrs by FACS flow cytometry; type: functional; how it was run: as §3
Jurkat [26] = assay: Cell cycle arrest in human Jurkat E6-1 cells assessed as accumulation at S phase at 23 uM after 24 hrs by FACS flow cytometry; type: functional; how it was run: as §2
Jurkat [27] = assay: Cell cycle arrest in human Jurkat E6-1 cells assessed as accumulation at G2/M phase at 23 uM after 24 hrs by FACS flow cytometry; type: functional; how it was run: as §2

In the case of `CCCc1ccccc1OS(=O)(=O)c1ccc(NC(=O)NCC)cc1`, the IC50 (MCF7) is reported as 1.3 µM, the Activity (Jurkat [1]) is reported as 81% and the Activity (Jurkat [2]) is reported as 7%. The mortality at 6 days [3] was 10%, the IC50 (HT-29) was 2.4 µM and the IC50 (M21 [4]) was 0.8 µM. For the same compound, the Activity (M21 [5]) was “Active”, the Activity (Jurkat [6]) was 12% and the TGI (HT-1080 [7]) was 65%.
With `CCNC(=O)Nc1cccc(S(=O)(=O)Nc2ccccc2CC)c1` the IC50 (MCF7) was 48 µM, the IC50 (HT-29) was 15 µM and the IC50 (M21 [4]) was > 100 µM. For the same compound, the Activity (Jurkat [8]) was 19%, the Activity (Jurkat [9]) was 41% and the Activity (Jurkat [10]) was 40%.
With `Cc1ccc(OS(=O)(=O)c2ccc(NC(=O)NCCCl)cc2)cc1` the IC50 (MCF7) was 33 µM, the Activity (Jurkat [11]) was 57% and the Activity (Jurkat [12]) was 32%. It also gave an IC50 (HT-29) of 30 µM, an IC50 (M21 [4]) of 21 µM and an Activity (Jurkat [13]) of 11%.
Compound `CCNC(=O)Nc1ccc(S(=O)(=O)Oc2ccc(O)cc2)cc1` has an IC50 (MCF7) of 8 µM, an Activity (Jurkat [14]) of 63% and an IC50 (HT-29) of 12 µM. The IC50 (M21 [4]) was 4.3 µM, the Activity (Jurkat [15]) was 16% and the Activity (Jurkat [16]) was 21%.
In the case of `CCc1ccccc1OS(=O)(=O)c1cccc(NC(=O)NCCCl)c1`, the IC50 (MCF7) is reported as 5.3 µM, the IC50 (HT-29) is reported as 4.3 µM and the IC50 (M21 [4]) is reported as 4.8 µM.
Work on `CCNC(=O)Nc1cccc(S(=O)(=O)Nc2ccccc2C)c1` yielded an IC50 (MCF7) of 108 µM, an Activity (Jurkat [17]) of 34% and an IC50 (HT-29) of 102 µM. It also gave an IC50 (M21 [4]) of 131 µM, an Activity (Jurkat [18]) of 46% and an Activity (Jurkat [19]) of 20%.
Work on `COc1ccc(/C=C\c2cc(OC)c(OC)c(OC)c2)cc1O` [COMBRETASTATIN A4] yielded a mortality at 6 days [20] of 21% and a TGI (HT-1080 [21]) of 49%.
`CCc1ccccc1NS(=O)(=O)c1cccc(NC(=O)NCCCCl)c1` showed an IC50 (MCF7) of 43 µM, an Activity (Jurkat [22]) of 50% and an Activity (Jurkat [23]) of 15%. For the same compound, the IC50 (HT-29) was 96 µM, the IC50 (M21 [4]) was > 200 µM and the Activity (Jurkat [24]) was 35%.
`CN(C)c1ccc(OS(=O)(=O)c2ccc(NC(=O)NCCCl)cc2)cc1` showed an IC50 (MCF7) of 58 µM, an Activity (Jurkat [25]) of 51% and an Activity (Jurkat [26]) of 40%. It also gave an IC50 (HT-29) of 39 µM, an IC50 (M21 [4]) of 43 µM and an Activity (Jurkat [27]) of 9%.
